The values below come from ChEMBL document CHEMBL3232811, “Mineralocorticoid receptor antagonists: identification of heterocyclic amide replacements in the oxazolidinedione series” (Bioorg Med Chem Lett, 2014).

Common to all, as to assay type: ADME, organism-based
Holding throughout (details): in vivo

For one data set, the system named is Rattus norvegicus. Description: Dose normalized AUC in rat at 1 mg/kg, iv. Also on record: dose 1 mg/kg, route intravenous. The procedure, abridged:
(§1)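 Rat PK: compound formulated at 1 mg/mL in PEG 200:water (70:30). Dosed iv at 1 mg/kg (n = 2) and orally at 2 mg/kg (n = 3). Blood concentrations measured by LC/MS/MS after protein precipitation with acetonitrile.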

Data set [1] is described as follows: Volume of distribution in rat at 1 mg/kg, iv and 2 mg/kg, po. The procedure, abridged:
as §1

Data set [2] is described as follows: Oral bioavailability in rat at 2 mg/kg. Put shortly: as §1

Molecules are shown by their SMILES.

`COc1cc(OC)cc(-c2nnc([C@@]3(Cc4ccccc4)OC(=O)N([C@H](C)c4ccccc4)C3=O)o2)c1` returned an AUC/dose with Rattus norvegicus of 3.7 µM·kg·h/mg. This molecule also registered a Vd in data set [1] of 1.2 L/kg. The bioavailability (as a rule, dose-corrected exposure relative to a reference, in per cent) in data set [2] is 44%.

As to `C[C@H](c1ccccc1)N1C(=O)O[C@](Cc2ccccc2)(c2nnc(C3(c4ccccc4)CC3)o2)C1=O`, the AUC/dose with Rattus norvegicus came out at 4.4 µM·kg·h/mg. In data set [1], the Vd was determined as 1 L/kg. The molecule further came in with a bioavailability in data set [2] of 89%.
